Measured values from different studies.
Lines come from different studies, so protocols differ.
XDH: Xanthine dehydrogenase/oxidase (XDH, Bos taurus, UniProt P80457)
Adra1b: Alpha-1B adrenergic receptor (Adra1b, Rattus norvegicus, UniProt P15823)
NT5E: 5'-nucleotidase (NT5E, Homo sapiens, UniProt P21589)

| Compound | target | observed | mode | method | tested at | inhibition |
| --- | --- | --- | --- | --- | --- | --- |
| O=C(O)/C=C/c1nccc2c3ccccc3n(Cc3ccc(Br)c4ccccc34)c12 | XDH | enzyme activity | inhibitor | absorbance | 10 µM | 17.8% |
| Oc1ncnc2[nH]ncc12 | XDH | enzyme activity | inhibitor | – | 25 µg/mL | > 90% |
| CCN1/C(=C/C(C)=O)Sc2ccc(F)cc21 | Adra1b | ligand displacement | – | radioligand | 10 µM | 4.13% |
| O=C(NS(=O)(=O)c1ccccc1)c1cc2ccccc2n1Cc1ccc(C2CC2)c2ccccc12 | XDH | enzyme activity | inhibitor | absorbance | 10 µM | 2.49% |
| Cc1cccc(NC(=O)c2sc3nc(C)cc(C)c3c2N)n1 | NT5E | enzyme activity | inhibitor | – | 10 µM | -21% |
| NC/C(=C\F)COc1cccc(Cn2c(=S)[nH]c(=O)c3[nH]cnc32)c1 | Adra1b | ligand displacement | – | radioligand | 10 µM | < 50% |
| N#Cc1c(C(F)(F)F)cc(-c2ccccc2)nc1SCC(=O)Nc1ccccc1 | NT5E | enzyme activity | inhibitor | – | 10 µM | 16% |
| Cc1cc(O)c(-c2ccc([C@@H](C)CN(C)C)cc2)c2c1[nH]c(=O)c1sccc12 | Cyclin-dependent kinase 13 (CDK13, Homo sapiens, UniProt Q14004) | enzyme activity | inhibitor | – | 0.1 µM | -1.62% |
| O=C(O)CCc1nccc2c3ccccc3n(Cc3ccc(Br)c4ccccc34)c12 | XDH | enzyme activity | inhibitor | absorbance | 10 µM | 16.4% |
| COCCOCCOCCNC(=O)c1sc2nc(-c3ccccc3)cc(C(F)(F)F)c2c1N | NT5E | enzyme activity | inhibitor | – | 10 µM | -9% |
| O=C(O[C@@H]1COC(=O)c2cc(O)c(O)c(O)c2-c2c(cc(O)c(O)c2O)C(=O)O[C@H]1[C@@H]1OC(=O)c2cc(O)c(O)c(O)c2-c2c(O)c(O)c(O)c3c2C(=O)O[C@H]1[C@@H]3O)c1cc(O)c(O)c(O)c1 | XDH | enzyme activity | inhibitor | – | 25 µg/mL | 29.8% |
| C#Cc1cc(-c2cc(Nc3nc(N[C@@H](C)c4ccc(F)cn4)ncc3Cl)n[nH]2)ccc1C=O | Mitogen-activated protein kinase kinase kinase kinase 5 (MAP4K5, Homo sapiens, UniProt Q9Y4K4) | enzyme activity | inhibitor | – | 0.2 µM | 92% |
